High-throughput results from PubChem.
Compounds with a hit are over-represented: about 3.5% of the library has one in this group of screens.
RGS4 act: RGS4 potentiators or activators, primary screen, cell-based, HEK293 M3R inducible RGS4, calcium flux. carbachol calcium flux Fluo4; hits give low values. B-score at 10 µM. 310,000 tested, 0.92% active. AID 463111, 2010;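 active = B-score of the integrated calcium signal more than 4 SD below the library mean, with starting fluorescence not abnormally high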;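 note: negative B-score means reduced calcium response which marks RGS4 activation or potentiation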
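test system = M3R-expressing HEK293 line, RGS4 induced by doxycycline | probe or stimulus = carbachol at ECmax as muscarinic agonist stimulus | timing = dye loading 30 min 37 °C, buffer rest 30 min RT | signal = calcium dye Fluo4 fluorescence | evaluation = B score from integrated fluorescence ratio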
RGS4 block: RGS4 inhibitors, primary screen, cell-based, HEK293 M3R inducible RGS4, calcium flux; Regulator of G-protein signaling 4 (Homo sapiens), P49798; Fluo-4 calcium flux; hits give high values; triggered by carbachol at its EC20; B-score at 10 µM; 310,000 tested, 0.45% active; AID 463165, 2010;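 active = B-score, a plate-corrected calcium signal, over three deviations above library mean, with baseline fluorescence within five deviations of library mean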;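 note: RGS4 expression induced by doxycycline in cells with stable M3 receptor; B-score is computed from the integrated fluorescence ratio over baseline after carbachol; higher B-score means a larger calcium signal and so more RGS4 inhibition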
Target sequence (P49798 whole entry, looked up): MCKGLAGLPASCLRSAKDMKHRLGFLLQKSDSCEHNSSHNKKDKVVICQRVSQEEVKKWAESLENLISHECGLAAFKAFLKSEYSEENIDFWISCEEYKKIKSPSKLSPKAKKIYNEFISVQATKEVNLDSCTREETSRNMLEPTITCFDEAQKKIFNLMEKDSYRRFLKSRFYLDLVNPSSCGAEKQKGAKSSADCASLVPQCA
MrgX1 antagonist: antagonists of human MrgX1 receptor, primary screen, HEK293 cells, Fluo-4 calcium flux. Mas-related G-protein coupled receptor member X1 (Homo sapiens), Q96LB2. BAM8-22 antagonism; hits give low values. B-score at 10 µM. 310,000 tested, 1.3% active;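 active = calcium-response B-score plate-corrected more than 3 library SD below zero, starting fluorescence within 5 deviations, no agonist response on first addition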;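 note: peak minus trough fluorescence over baseline after final BAM8-22 challenge near maximal dose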
Target sequence (Q96LB2 whole entry, looked up): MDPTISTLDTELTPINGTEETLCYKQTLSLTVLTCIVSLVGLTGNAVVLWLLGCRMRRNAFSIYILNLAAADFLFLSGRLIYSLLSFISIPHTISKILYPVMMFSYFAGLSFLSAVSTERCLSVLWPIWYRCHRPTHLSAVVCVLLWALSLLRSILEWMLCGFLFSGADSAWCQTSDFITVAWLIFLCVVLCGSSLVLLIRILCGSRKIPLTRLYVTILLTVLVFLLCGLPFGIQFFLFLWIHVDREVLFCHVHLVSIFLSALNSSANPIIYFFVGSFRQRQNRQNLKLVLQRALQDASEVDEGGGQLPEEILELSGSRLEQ
MrgX1 allo act: positive allosteric modulators of MrgX1, primary screen, HEK293 cells, Fluo-4 calcium flux. 310,000 tested, 0.63% active. Mas-related G-protein coupled receptor member X1 (Homo sapiens), Q96LB2. FDSS; hits give high values. B-score at 10 µM. AID 588675, 2011;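 active = plate-corrected calcium response at least 3 library SD above typical, normal starting fluorescence, not activating the receptor alone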;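 note: compound read alongside a low EC10 to EC30 dose of BAM8-22 agonist; peak minus trough fluorescence over baseline measured at the second addition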
MrgX1 ag: agonists of human MrgX1 receptor, primary screen, HEK293 cells, Fluo-4 calcium flux; Mas-related G-protein coupled receptor member X1 (Homo sapiens), Q96LB2; Fluo-4 calcium fluorescence, agonist mode; hits give high values; B-score at 10 µM; 310,000 tested, 0.44% active; AID 588627, 2011;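 active = calcium response B-score plate-corrected fluorescence ratio at least 3 library SD, with starting fluorescence B-score inside 5 SD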
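Material: MrgX1-expressing HEK293 cells; input: 15,000 cells per well; doses: test compound given as first of three sequential additions; schedule: overnight plating before 1 h dye loading; technique: Fluo-4 NW calcium-flux fluorescence, kinetic read; evaluation: baseline-normalised fluorescence change ratio, B-scored; control set: plate-wise positive and negative controls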
RGS4 activ val: reduced carbachol calcium response, RGS4-induced M3R cells, confirmation, RGS4 activator project, cell-based, HEK293 M3R/RGS4 inducible, calcium flux, duplicate; shares compounds with RGS4 act; carbachol calcium flux Fluo4; inhibition, % at 10 µM; 1,100 tested, 89% active; AID 602282, 2012;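 active = inhibition above 3 SD of the buffer control wells, cut at about 41% in these data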;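 note: signal is the integrated peak-minus-minimum Fluo4 fluorescence over baseline ratio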
M3R Ca counter: activity in cells without induced RGS4 expression; inhibition, % at 10 µM; HEK293 M3R non-induced RGS4, Fluo4 calcium flux; after carbachol challenge at its EC90; AID 602283; 1,100 tested, 82% active; shares compounds with RGS4 act;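 active = inhibition exceeding 3 SD of buffer-only control wells, cut at about 26% in these data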;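 note: percent drop in integrated peak-minus-baseline over baseline Fluo4 ratio after carbachol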
* = called active by the depositor; i = inactive; / = not tested or not shown; ! = not active in a repeat.

SMILES | RGS4 act | RGS4 block | MrgX1 antagonist | MrgX1 allo act | MrgX1 ag | RGS4 activ val | M3R Ca counter
CCOC(=O)C1(CCOc2ccccc2)CCN(Cc2cccn2-c2ncccn2)CC1 | -8.1* | i | i | i | i | 54* | 84*
CCOc1ncccc1C(=O)Nc1nc(SC)ns1 | i | i | i | i | i | / | /
CSc1ccc2c(c1)C(N1CCN(C)CC1)Cc1ccc(F)cc1S2 (stereo not given) | -11* | i | i | i | i | 94* | 90*
CC1CCC(C(C)C)C(OC(=O)Cn2c(-c3ccc(Br)cc3)[n+](C)c3ccccc32)C1 (stereo not given) | -11* | i | -6*! | i | i | 94* | 81*
Nc1ccc2c(c1)C(=O)C(=O)c1ccccc1-2 | -8.7* | i | i | i | i | 68* | 48*
CCOC(=O)N1CCc2c(sc3c2c(=O)n(Cc2ccccc2)c(=O)n3CC(=O)NCC2CCCO2)C1 (stereo not given) | i | i | i | i | i | / | /
COc1cc(C)c(C(C)C)cc1S(=O)(=O)N1CCOCC1 | -8.8* | i | i | i | i | 0 | 0
COc1ccc(CCNC(=O)C(=O)NCC2CCCN2S(=O)(=O)c2cc(C)ccc2C)cc1 (stereo not given) | -9.5* | i | i | i | i | 74* | 26*
O=C(COc1ccc(Cl)cc1)NNC(=S)NCc1ccccc1 | i | i | i | i | i | / | /
Cc1ccc(NC(=O)NCc2ccccn2)c(C)c1 | i | i | i | i | i | / | /
CC(C)CCn1c(=O)c2ccccc2n2c(CN3CCOCC3)nnc12 | i | i | i | i | i | / | /
C=CCc1cc2c(oc(=O)c3ccccc32)c(C)c1O | -9* | i | i | i | i | 49* | 84*
O=C(c1ccco1)N1CCN(c2ncnc3scc(-c4ccc(F)cc4)c23)CC1 | i | i | i | i | i | / | /
c1ccc2nc3c(nc2c1)OCC1CCCCN31 (stereo not given) | -7.6* | i | i | i | i | 72* | 84*
C=CCn1c(=NC(=O)c2cccc(N3C(=O)CCC3=O)c2)sc2cccc(OC)c21 | -10* | i | i | i | i | 92* | 73*
COc1ccccc1C1CC(c2c(-c3ccccc3)c3cc(Cl)ccc3[nH]c2=O)=NN1S(C)(=O)=O (stereo not given) | / | / | i | i | i | / | /
CN(CCCNC(=O)CCC(=O)N1CCOc2ccc(Cl)cc21)Cc1ccccc1 | i | i | i | i | i | / | /
C/C=C1\COC(C(=O)NCc2ccccc2)(C(F)(F)F)C=C1C=C(C)C (stereo not given) | -7.8* | i | i | i | i | 92* | 93*
CN(CC(=O)Nc1ccccc1Cl)C(=O)COC(=O)C1=COCCO1 | i | i | i | i | i | / | /
COc1ccc(NC(=O)CCCc2nnc3n(C)c(=O)c4sccc4n23)cc1 | i | i | i | i | i | / | /
O=C(Nc1nc2ccc(S(=O)(=O)N3CCCC3)cc2s1)c1ccco1 | -7.6* | i | i | i | i | 0 | 0
CCOC(=O)Cn1c(=O)c(F)cn(Cc2ccc(OC)c([N+](=O)[O-])c2)c1=O | i | i | i | i | i | / | /
N#Cc1ccsc1NC(=O)CCN1CCN(C(c2ccccc2)c2ccccc2)CC1 | -9.1* | i | i | i | i | 74* | 84*
COc1ccc(CN2CCC(n3nccc3NC(=O)c3cccc(F)c3)CC2)cc1O | i | i | i | i | i | / | /
S=c1[nH]nc(Cn2cnc3ccccc32)n1-c1ccccc1Cl | i | i | i | i | i | / | /
SMILES | RGS4 act | RGS4 block | MrgX1 antagonist | MrgX1 allo act | MrgX1 ag | RGS4 activ val | M3R Ca counter
CCOc1ccc(CN(C)c2nc(-c3cccnc3)nc3ccccc23)cc1OC | -9.2* | i | i | i | i | 76* | 43*
CCOC(=O)c1sc2cc([N+](=O)[O-])cc(SCCO)c2c1N | i | i | i | i | i | / | /
Cc1ccc(C(=O)c2cnc3ccccc3c2-c2ccccc2)cc1 | -8.3* | i | i | i | i | 78* | 58*
CCOc1cc2sc(N3CCC(C(=O)NCCCN4CCCC4=O)CC3)nc2cc1Br | -9.4* | i | i | i | i | 48* | 84*
CCc1ccc(NC(=O)c2sc3nc(C)nc(N4CCN(c5ccccn5)CC4)c3c2C)cc1 | -8.5* | i | i | i | i | 64* | 84*
CCCCC(=O)Nc1nnc(CCOC)s1 | i | i | i | i | i | / | /
Cc1nc2ccccc2c2c1CC(C(C)(Cl)Br)O2 (stereo not given) | i | i | i | i | i | / | /
CCCn1c(N2CCN(C(=O)Nc3ccc(Cl)cc3)CC2)nc2ccccc21 | i | i | i | i | i | / | /
COc1cccc(C=O)c1OCCN1C(=O)c2ccccc2C1=O | i | i | i | i | i | / | /
CC(C)(C#CC(O)(c1ccccc1)c1ccccc1)N1CCCC1 | -8.9* | i | i | i | i | 92* | 87*
Cc1csc(NC(=O)c2cc(-c3ccccc3)nc3ccccc23)n1 | -7.8* | i | i | i | i | 86* | 43*
COc1ccc(C(=O)c2cnc3ccccc3c2-c2ccccc2)cc1 | -8.6* | i | i | i | i | 86* | 66*
CCn1c(-c2c(Cl)c(C)nn2C)n[nH]c1=S | i | i | i | i | i | / | /
COc1ccc(C(=O)Nc2ccccc2C(=O)O)cc1Cl | i | i | i | i | i | / | /
CSc1ccc(CN2CCN(C3CCCC3)C(CCO)C2)cc1 (stereo not given) | -8.9* | i | i | i | i | 88* | 60*
O=C(NNC(=O)c1cccc(S(=O)(=O)N2CCN(c3ccccc3)CC2)c1)c1ccc(Cl)cc1 | i | i | i | i | i | / | /
COc1ccc(-c2noc(CN(C(=O)c3ccc4c(c3)OCO4)C(C)C)n2)cc1 | i | i | i | i | i | / | /
CSc1cccc(NS(=O)(=O)c2cc(Br)cnc2N)c1 | -7.7* | i | i | i | i | 92* | 98*
